We go through three compounds from ChEMBL document CHEMBL1687700, “Discovery of an Orally Efficacious Imidazo[5,1-f][1,2,4]triazine Dual Inhibitor of IGF-1R and IR” (ACS Med Chem Lett, 2010).

Series [1] concerns Mus musculus. The experiment in a line: Increase in blood glucose level in CD-1 nu/nu mouse at 10 mg/kg, po after 24 hrs. It is filed as functional, organism-based. The arrangement: dose 10 mg/kg. In short, it runs like this:
(§1)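 Blood glucose measured in GEO xenograft mice after the last dose of a 14-day oral dosing study, over a time course to 24 h.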

The subject of series [2] is Mus musculus. The experiment in a line: Increase in blood glucose level in CD-1 nu/nu mouse at 10 mg/kg, po upto 8 hrs. The arrangement: dose 10 mg/kg. The format is functional, organism-based. In short, it runs like this:
as §1

The test system of series [3] is Mus musculus. The series is described as follows: Inhibition of human IGF1R phosphorylation in human GEO cells xenografted in CD-1 nu/nu mouse assessed as sustained inhibition measured 24 hrs post last dose at 20 mg/kg, po qd administered for 14 days.
Series [4] has as its target RAC-alpha serine/threonine-protein kinase (Homo sapiens) (UniProt P31749). The experiment in a line: Inhibition of AKT phosphorylation in human GEO cells. It is filed as cell-based.
Series [5] in a line: Plasma concentration in human GEO cells xenografted CD-1 nu/nu mouse at 10 mg/kg, po administered as single dose in 40% Trappsol upto 8 hrs. The arrangement: dose 10 mg/kg, route oral. The format is ADME, organism-based. In short, it runs like this: (§2)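 GEO xenograft mice given a single 10 mg/kg oral dose; tumors and plasma sampled over time; tumor pIGF-1R and pIR content expressed as percentage of vehicle-treated controls alongside plasma drug level; means ± SD.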

The nature of series [6]: Cmax in rhesus monkey at 30 mg/kg, po administered as single dose. It is filed as ADME, organism-based, Macaca mulatta. The arrangement: dose 30 mg/kg, route oral. The conditions noted are these: in vivo. In short, it runs like this: (§3)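 Rhesus monkey (male), single oral dose of the HCl salt in 40% w/v hydroxypropyl-β-cyclodextrin vehicle; median PK parameters reported; bioavailability referenced to a 5 mg/kg iv dose.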

The nature of series [7]: AUC in rhesus monkey at 30 mg/kg, po administered as single dose. It is filed as ADME, organism-based, Macaca mulatta. The arrangement: dose 30 mg/kg, route oral. As to conditions: plasma. A digest of the protocol:
as §3

The test system of series [8] is Mus musculus. The series is described as follows: Inhibition of IR phosphorylation in human GEO cells xenografted in CD-1 nu/nu mouse at 5 mg/kg, po bid administered for 14 days. It is filed as functional. The conditions noted are these: CD-1, GEO, 336 h. In short, it runs like this:
(§4)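 GEO xenografts dosed orally for 14 days (qd or bid); tumors removed after last dose, up to 24 h, for pIGF-1R and pIR content relative to vehicle controls; means ± SE.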

Series [9] is described as follows: Plasma protein binding in mouse. The format is ADME, cell-free. The conditions noted are these: read-out: PPB (converted). A digest of the protocol:
(§5)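 Plasma protein binding determined by ultracentrifugation in mouse, rat and human plasma; percent bound reported.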

Series [10] is described as follows: Volume of distribution at steady state in rhesus monkey at 5 mg/kg, iv administered as single dose. Further details: dose 5 mg/kg, route intravenous. The format is ADME, organism-based, Macaca mulatta. The conditions noted are these: in vivo, read-out: Vdss. In short, it runs like this: (§6)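 Single 5 mg/kg iv dose used to derive clearance and Vss; median values reported per species (female rat, male rhesus monkey).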

In the next series the test system is NIH3T3. The experiment in a line: Antitumor activity against mouse NIH/3T3 cells xenografted in CD-1 nu/nu mouse assessed as tumor growth inhibition at 10 mg/kg, po bid administered for 14 days. The format is functional. As to conditions: NIH3T3, 336 h.
Series [11] has as its system Mus musculus. The experiment in a line: Inhibition of human IGF1R phosphorylation in human GEO cells xenografted in CD-1 nu/nu mouse at 5 mg/kg, po bid administered for 14 days. It is filed as functional. As to conditions: CD-1, GEO, 336 h. In short, it runs like this:
as §4

Series [12] can be described thus: Plasma protein binding in human. It is filed as ADME, cell-free. The conditions noted are these: read-out: PPB (converted). A digest of the protocol:
as §5

Series [13] has as its system Mus musculus. The experiment in a line: Inhibition of human IGF1R phosphorylation in human GEO cells xenografted in CD-1 nu/nu mouse at 20 mg/kg, po administered once daily for 14 days. The format is functional. As to conditions: CD-1, GEO, 336 h. In short, it runs like this: as §4
Series [14] can be described thus: Oral bioavailability in rhesus monkey at 30 mg/kg administered as single dose. The format is ADME, organism-based, Macaca mulatta. The conditions noted are these: in vivo. A digest of the protocol:
as §3

Series [15] is described as follows: Antitumor activity against human GEO cells xenografted in CD-1 nu/nu mouse assessed as tumor growth inhibition at 5 mg/kg, po bid administered for 14 days. It is filed as functional. As to conditions: 336 h, read-out: TGI. A digest of the protocol: (§7)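 Nude mouse xenografts dosed orally (HCl salt in 40% w/v hydroxypropyl-β-cyclodextrin) once or twice daily for 14 days; tumor volume expressed as percentage of initial volume, mean ± SE; body weight monitored.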

Series [16] concerns Mus musculus. The experiment in a line: Inhibition of human IGF1R phosphorylation in human GEO cells xenografted in CD-1 nu/nu mouse at 10 mg/kg, po administered as single dose in 40% Trappsol after 16 hrs. It is filed as functional. The conditions noted are these: CD-1, GEO. In short, it runs like this: as §2
Series [17] concerns Mus musculus. The experiment in a line: Inhibition of human IGF1R phosphorylation in human GEO cells xenografted in CD-1 nu/nu mouse at 10 mg/kg, po bid administered for 14 days. It is filed as functional. As to conditions: CD-1, GEO, 336 h. A digest of the protocol:
as §4

The nature of series [18]: Clearance in rhesus monkey at 5 mg/kg, iv administered as single dose. It is filed as ADME, organism-based, Macaca mulatta. Further details: dose 5 mg/kg, route intravenous. The conditions noted are these: in vivo. A digest of the protocol:
as §6

A short description of series [19]: Oral bioavailability in CD-1 mouse at 25 mg/kg administered as single dose. The format is ADME, organism-based. As to conditions: in vivo.
Series [20] is described as follows: Antitumor activity against human GEO cells xenografted in CD-1 nu/nu mouse assessed as tumor growth inhibition at 20 mg/kg, po administered once daily for 14 days. The format is functional. The conditions noted are these: 336 h, read-out: TGI. In short, it runs like this: as §7
Series [21] can be described thus: Plasma concentration in human GEO cells xenografted CD-1 nu/nu mouse at 10 mg/kg, po administered as single dose in 40% Trappsol after 16 hrs. The arrangement: dose 10 mg/kg, route oral. It is filed as ADME, organism-based. A digest of the protocol:
as §2

Series [22] can be described thus: Antitumor activity against human GEO cells xenografted in CD-1 nu/nu mouse assessed as tumor growth inhibition at 10 mg/kg, po bid administered for 14 days. The format is functional. The conditions noted are these: 336 h, read-out: TGI. A digest of the protocol:
as §7

The nature of series [23]: Plasma protein binding in rat. As to conditions: read-out: PPB (converted). The format is ADME, cell-free. A digest of the protocol:
as §5

The test system of series [24] is Mus musculus. The series is described as follows: Inhibition of IR phosphorylation in human GEO cells xenografted in CD-1 nu/nu mouse at 10 mg/kg, po administered as single dose in 40% Trappsol. The conditions noted are these: CD-1, GEO. The format is functional. In short, it runs like this:
as §2

The test system of series [25] is Mus musculus. The series is described as follows: Inhibition of human IGF1R phosphorylation in human GEO cells xenografted in CD-1 nu/nu mouse at 10 mg/kg, po administered as single dose in 40% Trappsol upto 8 hrs. It is filed as functional. The conditions noted are these: CD-1, GEO. A digest of the protocol:
as §2

Series [26] is described as follows: AUC in CD-1 mouse at 25 mg/kg, po administered as single dose. The format is ADME, organism-based. The arrangement: dose 25 mg/kg, route oral. The conditions noted are these: plasma. A digest of the protocol:
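Single oral dose of 25 mg/kg, given as the HCl salt in 40% w/v hydroxypropyl-β-cyclodextrin, to female mice. Plasma exposure is reported as AUC (ng h/mL), with median values given. CL and Vss come from a separate 5 mg/kg iv dose.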

Series [27] is described as follows: Cmax in CD-1 mouse at 25 mg/kg, po administered as single dose. The conditions noted are these: in vivo. It is filed as ADME, organism-based. Further details: dose 25 mg/kg, route oral.
Series [28] can be described thus: Volume of distribution at steady state in CD-1 mouse at 5 mg/kg, iv administered as single dose. It is filed as ADME, organism-based. Further details: dose 5 mg/kg, route intravenous. The conditions noted are these: in vivo, read-out: Vdss.
Series [29] is described as follows: Oral bioavailability in CD-1 mouse at 25 mg/kg, po administered as single dose. The format is ADME, organism-based. As to conditions: CD-1, mouse, in vivo.
The nature of series [30]: Permeability of the compound by PAMPA assay at pH 5.0. It is filed as ADME. As to conditions: read-out: permeability. A digest of the protocol: (§8)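 Parallel artificial membrane permeability assay run at pH 5.0 and pH 7.4; permeability reported in nm/s.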
A short description of series [31]: Permeability of the compound by PAMPA assay at pH 7.4. The format is ADME. As to conditions: read-out: permeability. In short, it runs like this: as §8
The nature of series [32]: Cmax in CD-1 mouse plasma at 25 mg/kg, po administered as single dose. It is filed as ADME, organism-based. Further details: dose 25 mg/kg, route oral.
A short description of series [33]: Clearance in CD-1 mouse at 5 mg/kg, iv administered as single dose. The arrangement: dose 5 mg/kg, route intravenous. The format is ADME, organism-based. As to conditions: in vivo.

The source made the active and inactive calls. No cut-off for these calls is given here. Some results are limits rather than exact numbers.

Chain of RAC-alpha serine/threonine-protein kinase (Homo sapiens) (P31749 whole entry): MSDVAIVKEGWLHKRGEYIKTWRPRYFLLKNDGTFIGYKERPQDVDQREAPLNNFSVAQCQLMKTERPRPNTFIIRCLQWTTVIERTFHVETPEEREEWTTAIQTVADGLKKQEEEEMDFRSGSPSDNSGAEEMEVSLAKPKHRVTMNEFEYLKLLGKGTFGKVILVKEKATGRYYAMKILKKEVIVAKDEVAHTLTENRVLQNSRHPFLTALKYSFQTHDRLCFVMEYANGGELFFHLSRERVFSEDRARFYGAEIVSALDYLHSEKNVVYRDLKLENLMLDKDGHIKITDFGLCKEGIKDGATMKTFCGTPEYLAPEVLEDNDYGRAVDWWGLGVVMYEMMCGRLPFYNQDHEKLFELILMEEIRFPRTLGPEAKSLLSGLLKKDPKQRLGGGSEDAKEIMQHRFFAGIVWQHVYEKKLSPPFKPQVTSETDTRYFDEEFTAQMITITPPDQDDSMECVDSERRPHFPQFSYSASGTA

On to `C[C@]1(O)C[C@@H](c2nc(-c3ccc4ccc(-c5ccccc5)nc4c3F)c3c(N)ncnn32)C1`, for which the outcome in the series with Mus musculus [1] was inactive. Moreover, in the series with Mus musculus [2], the result was Active. In addition, the inhibition entry (in the series on Mus musculus [3]; in [4]) was “Active” in each case.
Consider `C[C@]1(O)C[C@@H](c2nc(-c3ccc4ccc(-c5ccccc5)nc4c3F)c3c(N)ncnn32)C1.Cl`, for which the concentration at 8 h in series [5] is more than 4 µM. In addition, the peak concentration (Cmax) is 10.8 µM in [6] and 35.2 µM in series [27]. The exposure (AUC) is 31.4 µg·h/mL in [7] and 240 µg·h/mL in [26]. Also, the inhibition in vivo at 5 mg/kg in the series with Mus musculus [8] is 40%; with Mus musculus [11] it was 40%; in series [15] it was 31%. Further, the fraction unbound in series [9] is 0.015; in [12], 0.027; in [23], 0.034. Also, in series [10], the Vd is 0.55 L/kg. The inhibition in vivo at 10 mg/kg was 100% in the series with NIH3T3; 50% in the series with Mus musculus [16]; more than 70% with Mus musculus [17]; 91% in series [22]; 50% in the series with Mus musculus [24]; more than 70% in the series on Mus musculus [25]. Also, the inhibition in vivo at 20 mg/kg in the series on Mus musculus [13] is more than 70%; in [20], 85%. Further, the bioavailability came out at 97% in series [14] and 100% in series [19]. The same compound showed a clearance in series [18] of 15 mL/min/kg. Also, in [21], the concentration at 16 h was 0.38 µM.
Turning to `Nc1ncnn2c1c(-c1ccc3ccc(-c4ccccc4)nc3c1F)nc2[C@H]1C[C@@H](N2CCN(C=O)CC2)C1`, the Vd in [28] worked out at 1.2 L/kg. In series [29], this compound yielded a bioavailability of 18%. In addition, the Papp in [30] is 20.4 ×10⁻⁶ cm/s; in series [31] it was 105 ×10⁻⁶ cm/s. Besides, in series [32], the peak concentration (Cmax) came to 3.1 µM. Further, the clearance in [33] came to 7 mL/min/kg.
